ChEMBL document CHEMBL5712912, “Abnormal overexpression of G9a in melanoma cells promotes cancer progression via upregulation of the Notch1 signaling pathway” (Aging (Albany NY), 2020)
The source made the active and inactive calls. The rule behind the calls is not given here.

Legend:
A-375 [1] = assay: Antimigratory activity against human A-375 cells at 2 uM by transwell assay; assay type: functional, cell-based
How it was run: (§1)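 Transwell assay in M14 or A375 cells cultured in high-glucose DMEM with 10% FBS and penicillin/streptomycin; NICD overexpression plasmid transfected with Lipofectamine 2000. Invasion inserts coated with Matrigel diluted 1:6 in serum-free 1640 medium and set at 37 °C for 4 h; migration inserts uncoated, 5000 cells seeded. Control cells received DMSO. Migrated or invaded cells counted.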

M14 [2] = assay: Induction of apoptosis in human M14 cells assessed as live cells at 2 uM by Annexin V-FITC/PI staining based flow cytometry (reference value: 95.1%); assay type: functional
[3] = Toxicity in human A-375 cells xenografted nude mouse assessed as change in body weight at 5 mg/kg, ip administered every other day for 10 days and measured during compound dosing; assay type: organism-based; settings: in vivo, 240 h, time 10 day
How it was run: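 Male nude mice, 6 weeks old, were given A375 cells (2X 106) subcutaneously. After one week, animals with palpable xenografts were randomised into two groups: DMSO vehicle, or compound at 5 mg/kg i.p. every other day for 10 days. Tumour volume was measured, and body weight was monitored.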

[4] = molecular target: T1, Histone-lysine N-methyltransferase EHMT2 (Homo sapiens) (UniProt Q96KQ7); assay: Inhibition of G9a in human M14 cells assessed as decrease in Notch1 expression at 2 uM by Western blot analysis; assay type: cell-based
T1 sequence (whole entry): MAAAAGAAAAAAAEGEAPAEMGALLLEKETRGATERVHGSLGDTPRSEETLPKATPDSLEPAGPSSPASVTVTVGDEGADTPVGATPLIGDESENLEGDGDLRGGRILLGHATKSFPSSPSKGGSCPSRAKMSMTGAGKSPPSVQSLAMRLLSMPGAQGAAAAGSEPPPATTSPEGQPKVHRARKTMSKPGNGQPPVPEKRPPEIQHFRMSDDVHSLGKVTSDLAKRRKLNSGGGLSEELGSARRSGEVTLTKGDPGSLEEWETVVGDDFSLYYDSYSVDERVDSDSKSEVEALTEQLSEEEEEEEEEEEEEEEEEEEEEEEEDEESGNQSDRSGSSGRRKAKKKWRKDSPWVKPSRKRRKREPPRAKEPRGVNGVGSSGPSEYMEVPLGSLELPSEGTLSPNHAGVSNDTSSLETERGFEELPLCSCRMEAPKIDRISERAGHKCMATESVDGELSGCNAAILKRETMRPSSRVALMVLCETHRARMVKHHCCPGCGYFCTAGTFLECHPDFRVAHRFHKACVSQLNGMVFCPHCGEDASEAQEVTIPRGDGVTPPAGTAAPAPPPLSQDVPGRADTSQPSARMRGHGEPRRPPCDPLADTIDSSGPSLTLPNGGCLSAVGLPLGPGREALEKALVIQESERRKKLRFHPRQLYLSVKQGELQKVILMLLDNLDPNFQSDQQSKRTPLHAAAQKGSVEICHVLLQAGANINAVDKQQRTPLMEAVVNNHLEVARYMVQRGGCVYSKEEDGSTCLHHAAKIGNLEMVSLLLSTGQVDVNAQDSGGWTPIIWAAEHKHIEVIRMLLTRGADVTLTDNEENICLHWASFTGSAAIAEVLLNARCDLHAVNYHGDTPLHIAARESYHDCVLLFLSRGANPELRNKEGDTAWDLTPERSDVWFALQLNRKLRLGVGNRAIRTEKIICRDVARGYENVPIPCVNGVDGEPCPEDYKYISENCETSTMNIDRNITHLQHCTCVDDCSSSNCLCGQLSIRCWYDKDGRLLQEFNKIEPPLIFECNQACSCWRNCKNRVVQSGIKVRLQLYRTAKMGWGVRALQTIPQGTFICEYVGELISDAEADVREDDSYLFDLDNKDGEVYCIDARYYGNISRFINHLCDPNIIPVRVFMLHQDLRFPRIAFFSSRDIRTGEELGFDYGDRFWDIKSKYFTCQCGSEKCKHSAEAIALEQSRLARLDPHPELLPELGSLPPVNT

[5] = molecular target: T1, Histone-lysine N-methyltransferase EHMT2 (Homo sapiens); assay: Inhibition of G9a in human M14 cells assessed as decrease in Hes1 expression at 2 uM by Western blot analysis; assay type: cell-based
A-375 [6] = assay: Induction of apoptosis in human A-375 cells assessed as reduction in Bcl-2 expression at 2 uM by Western blot analysis; assay type: functional, cell-based
A-375 [7] = assay: Antiproliferative activity against human A-375 cells overexpressing NICD assessed as reduction in cell proliferation at 2 uM by CCK-8 assay; assay type: functional, cell-based
How it was run: (§2)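 CCK8 proliferation assay. M14 or A375 cells, NICD plasmid-transfected where stated, were seeded at about 1000 cells per well, with 0.1% DMSO-treated cells as control. CCK8 reagent was added every 24 h and incubated 90 min at 37 °C, then OD read at 450 nm to build a proliferation curve. IC50 came from a dose-dependent viability series in A375.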

A-375 [8] = assay: Antimigratory activity against human A-375 cells overexpressing NICD at 2 uM by transwell assay; assay type: functional, cell-based; how it was run: as §1
[9] = molecular target: T1, Histone-lysine N-methyltransferase EHMT2 (Homo sapiens); assay: Inhibition of G9a in human A-375 cells assessed as decrease in Hes1 expression at 2 uM by Western blot analysis; assay type: cell-based
A-375 [10] = assay: Induction of apoptosis in human A-375 cells overexpressing […] assessed as early apoptotic cells by Annexin V-FITC/PI staining based flow cytometry (Rvb-0.43%); assay type: functional; settings: dose 2 µM
A-375 [11] = assay: Induction of apoptosis in human A-375 cells overexpressing […] assessed as necrotic cells by Annexin V-FITC/PI staining based flow cytometry (Rvb-1.34%); assay type: functional; settings: dose 2 µM
M14 [12] = assay: Antiproliferative activity against human M14 cells overexpressing NICD assessed as reduction in cell proliferation at 2 uM by CCK-8 assay; assay type: functional, cell-based; how it was run: as §2
M14 [13] = assay: Induction of apoptosis in human M14 cells assessed as reduction in Bcl-2 expression at 2 uM by Western blot analysis; assay type: functional, cell-based
[14] = molecular target: T1, Histone-lysine N-methyltransferase EHMT2 (Homo sapiens); assay: Inhibition of G9a in human M14 cells assessed as decrease in H3K9me2 expression at 2 uM by Western blot analysis; assay type: cell-based
M14 [15] = assay: Induction of apoptosis in human M14 cells overexpressing NCID assessed as necrotic cells by Annexin V-FITC/PI staining based flow cytometry (Rvb-1.34%); assay type: functional; settings: dose 2 µM
M14 [16] = assay: Induction of apoptosis in human M14 cells assessed as increase in cleaved Caspase-3 expression at 2 uM by Western blot analysis; assay type: functional, cell-based
M14 [17] = assay: Antiinvasive activity against human M14 cells at 2 uM by transwell assay; assay type: functional, cell-based; how it was run: as §1
A-375 [18] = assay: Induction of apoptosis in human A-375 cells assessed as necrotic cells at 2 uM by Annexin V-FITC/PI staining based flow cytometry (reference value: 1.34%); assay type: functional
A-375 [19] = assay: Antiinvasive activity against human A-375 cells overexpressing NICD at 2 uM by transwell assay; assay type: functional, cell-based; how it was run: as §1
M14 [20] = assay: Antimigratory activity against human M14 cells at 2 uM by transwell assay; assay type: functional, cell-based; how it was run: as §1
[21] = molecular target: T1, Histone-lysine N-methyltransferase EHMT2 (Homo sapiens); assay: Inhibition of G9a in human A-375 cells overexpressing NICD assessed as reduction in AKT phosphorylation at 2 uM by Western blot analysis; assay type: cell-based
A-375 [22] = assay: Induction of apoptosis in human A-375 cells overexpressing […] assessed as late apoptotic cells by Annexin V-FITC/PI staining based flow cytometry (Rvb-3.10%); assay type: functional; settings: dose 2 µM
M14 [23] = assay: Induction of apoptosis in human M14 cells assessed as late apoptotic cells at 2 uM by Annexin V-FITC/PI staining based flow cytometry (reference value: 3.10%); assay type: functional
A-375 [24] = assay: Induction of apoptosis in human A-375 cells assessed as late apoptotic cells at 2 uM by Annexin V-FITC/PI staining based flow cytometry (reference value: 3.10%); assay type: functional
A-375 [25] = assay: Induction of apoptosis in human A-375 cells assessed as live cells at 2 uM by Annexin V-FITC/PI staining based flow cytometry (reference value: 95.1%); assay type: functional
A-375 [26] = assay: Antiinvasive activity against human A-375 cells at 2 uM by transwell assay; assay type: functional, cell-based; how it was run: as §1

COc1cc2c(NC3CCN(C(C)C)CC3)nc(N3CCC(F)(F)CC3)nc2cc1OCCCN1CCCC1
Activity (A-375 [1]): Active
Activity (M14 [2]): 89.8%
Activity [3]: Non-Toxic
inhibition [4]: Active
inhibition [5]: Active
Activity (A-375 [6]): Active
Activity (A-375 [7]): inactive
Activity (A-375 [8]): inactive
inhibition [9]: Active
Activity (A-375 [10]): 0.75%
Activity (A-375 [11]): 0.76%
Activity (M14 [12]): inactive
Activity (M14 [13]): Active
inhibition [14]: Active
Activity (M14 [15]): 0.76%
Activity (M14 [16]): Active
Activity (M14 [17]): Active
Activity (A-375 [18]): 0.27%
Activity (A-375 [19]): inactive
Activity (M14 [20]): Active
inhibition [21]: inactive
Activity (A-375 [22]): 3.59%
Activity (M14 [23]): 5.17%
Activity (A-375 [24]): 5.17%
Activity (A-375 [25]): 89.8%
Activity (A-375 [26]): Active
